The source of these data is ChEMBL document CHEMBL1131626 (J Med Chem, 1998).

The target of assay [1] is T1, Progesterone receptor (Mus musculus) (UniProt Q00175).
T1 sequence (whole entry): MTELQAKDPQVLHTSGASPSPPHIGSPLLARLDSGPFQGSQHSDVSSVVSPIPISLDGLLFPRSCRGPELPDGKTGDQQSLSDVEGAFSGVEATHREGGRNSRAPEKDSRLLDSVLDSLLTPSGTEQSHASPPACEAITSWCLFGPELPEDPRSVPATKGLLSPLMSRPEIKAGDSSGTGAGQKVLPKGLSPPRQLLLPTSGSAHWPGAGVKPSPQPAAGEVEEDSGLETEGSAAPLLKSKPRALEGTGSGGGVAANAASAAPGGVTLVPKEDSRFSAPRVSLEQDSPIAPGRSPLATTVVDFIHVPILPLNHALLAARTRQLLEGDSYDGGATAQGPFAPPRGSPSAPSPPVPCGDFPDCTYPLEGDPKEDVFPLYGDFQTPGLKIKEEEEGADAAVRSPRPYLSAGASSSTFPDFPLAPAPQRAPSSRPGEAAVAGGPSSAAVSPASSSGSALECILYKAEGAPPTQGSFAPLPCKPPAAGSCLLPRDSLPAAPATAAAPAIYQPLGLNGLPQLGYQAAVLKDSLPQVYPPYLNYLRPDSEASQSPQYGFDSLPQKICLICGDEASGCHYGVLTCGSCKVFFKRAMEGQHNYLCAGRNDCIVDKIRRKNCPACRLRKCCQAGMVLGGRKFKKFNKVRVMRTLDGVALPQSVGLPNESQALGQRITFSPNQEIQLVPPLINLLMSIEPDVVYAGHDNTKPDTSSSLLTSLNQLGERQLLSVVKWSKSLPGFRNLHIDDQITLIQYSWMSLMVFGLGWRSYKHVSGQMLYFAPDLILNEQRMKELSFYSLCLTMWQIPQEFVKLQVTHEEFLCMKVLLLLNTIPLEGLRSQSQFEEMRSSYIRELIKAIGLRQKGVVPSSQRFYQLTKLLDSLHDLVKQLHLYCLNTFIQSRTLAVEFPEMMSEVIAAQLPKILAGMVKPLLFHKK
Briefly: Effect on pregnancy in mice as corpora lutea at 0.5 mg/mouse dose with simultaneous 0.5 mg RU-486 dose. In kind it is functional, organism-based. In outline: (§1)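 Mature virgin ICR mice, 10-12 weeks old, mated overnight; vaginal plug marks day 1. Oral RU486 0.5 mg (~15 mg/kg), alone or with test compound (mg/mouse), on days 2-4. Compounds in ethanol diluted with corn oil, 0.1 mL. Oil controls. Necropsy on day 8 to count corpora lutea and implantation sites and to score pregnancy. Student t-test.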

Assay [2] has as its target T1, Progesterone receptor (Mus musculus). Kind of assay: Effect on pregnancy in mice as number pregnant/mated at 0.5 mg/mouse dose with simultaneous 0.5 mg RU-486 dose; out of 16. In kind it is functional. The gist of the method:
as §1

Assay [3] has the same target. Kind of assay: Effect on pregnancy in mice as implantation at 0.5 mg/mouse dose with simultaneous 0.5 mg RU-486 dose. In kind it is functional. The gist of the method:
as §1

Assay [4] has the same target. Kind of assay: Effect on pregnancy in mice as percent pregnant at 0.5 mg/mouse dose with simultaneous 0.5 mg RU-486 dose. Type of assay: functional. In outline:
as §1

The target is the same in assay [5]. Kind of assay: Effect on pregnancy in mice as number pregnant/mated at 1 mg/mouse dose with simultaneous 0.5 mg RU-486 dose; out of 11. In kind it is functional. In outline:
as §1

The target is the same in assay [6]. Kind of assay: Effect on pregnancy in mice as implantation at 3 mg/mouse dose with simultaneous 0.5 mg RU-486 dose. Type of assay: functional. In outline:
as §1

Assay [7] shares this target. Briefly: Effect on pregnancy in mice as number pregnant/mated at 3 mg/mouse dose with simultaneous 0.5 mg RU-486 dose; out of 9. Type of assay: functional. In outline: as §1
For assay [8] the target is unchanged. Kind of assay: Effect on pregnancy in mice as percent pregnant at 3 mg/mouse dose with simultaneous 0.5 mg RU-486 dose. Type of assay: functional. The gist of the method:
as §1

Assay [9] has the same target. Briefly: Effect on pregnancy in mice as implantation at 1 mg/mouse dose with simultaneous 0.5 mg RU-486 dose. Type of assay: functional. In outline:
as §1

Assay [10] has the same target. Kind of assay: Effect on pregnancy in mice as corpora lutea at 3 mg/mouse dose with simultaneous 0.5 mg RU-486 dose. In kind it is functional, organism-based. In outline: as §1
Assay [11] has the same target. Briefly: Effect on pregnancy in mice as corpora lutea at 1 mg/mouse dose with simultaneous 0.5 mg RU-486 dose. Type of assay: functional, organism-based. The gist of the method: as §1
Assay [12] shares this target. Kind of assay: Effect on pregnancy in mice as percent pregnant at 1 mg/mouse dose with simultaneous 0.5 mg RU-486 dose. In kind it is functional. The gist of the method:
as §1

Assay [13] has the same target. Kind of assay: Effect on pregnancy in mice as number pregnant/mated at 1 mg/mouse dose with simultaneous 0.5 mg RU-486 dose; out of 10. Type of assay: functional. The gist of the method: as §1
For assay [14] the target is unchanged. Briefly: Effect on pregnancy in mice as number pregnant/mated at 3 mg/mouse dose with simultaneous 0.5 mg RU-486 dose; out of 10. In kind it is functional. The gist of the method: as §1
The target is the same in assay [15]. Briefly: Effect on pregnancy in mice as implantation at 30 mg/mouse dose with simultaneous 0.5 mg RU-486 dose. Type of assay: functional. In outline: as §1
Assay [16] shares this target. Kind of assay: Effect on pregnancy in mice as corpora lutea at 10 mg/mouse dose with simultaneous 0.5 mg RU-486 dose. In kind it is functional, organism-based. The gist of the method: as §1
The target is the same in assay [17]. Kind of assay: Effect on pregnancy in mice as percent pregnant at 10 mg/mouse dose with simultaneous 0.5 mg RU-486 dose. In kind it is functional. In outline:
as §1

For assay [18] the target is unchanged. Kind of assay: Effect on pregnancy in mice as corpora lutea at 30 mg/mouse dose with simultaneous 0.5 mg RU-486 dose. In kind it is functional, organism-based. The gist of the method: as §1
For assay [19] the target is unchanged. Kind of assay: Effect on pregnancy in mice as number pregnant/mated at 3 mg/mouse dose with simultaneous 0.5 mg RU-486 dose; out of 12. In kind it is functional. In outline: as §1
The target is the same in assay [20]. Kind of assay: Effect on pregnancy in mice as number pregnant/mated at 10 mg/mouse dose with simultaneous 0.5 mg RU-486 dose; out of 10. In kind it is functional. The gist of the method:
as §1

Assay [21] has the same target. Kind of assay: Effect on pregnancy in mice as implantation at 10 mg/mouse dose with simultaneous 0.5 mg RU-486 dose. Type of assay: functional. The gist of the method: as §1
For assay [22] the target is unchanged. Briefly: Effect on pregnancy in mice as percent pregnant at 30 mg/mouse dose with simultaneous 0.5 mg RU-486 dose. In kind it is functional. The gist of the method: as §1
For assay [23] the target is unchanged. Briefly: Effect on pregnancy in mice as number pregnant/mated at 30 mg/mouse dose with simultaneous 0.5 mg RU-486 dose; out of 10. Type of assay: functional. In outline:
as §1

For the molecule `CC#C[C@]1(O)CC[C@H]2[C@@H]3CCC4=CC(=O)CCC4=C3[C@@H](c3ccc(N(C)C)cc3)C[C@@]21C`, in assay [1], the Corpora lutea amounted to 13.4. In [2], the No. pregnant/mated was 3. The molecule also showed an Implants in assay [3] of 3.3. Moreover, the Pregnant in assay [4] was determined as 18.8%.

Take `CC#C[C@]1(O)CC[C@H]2[C@@H]3CCC4=CC(=O)CCC4=C3[C@@H](c3ccc(N(C)C)cc3)C[C@@]21C.CC1=CC(C)(C)Nc2ccc3c(c21)C(c1cccc(Cl)c1)Oc1ccc(F)cc1-3`: the No. pregnant/mated in assay [5] was found to be 10; in assay [7], 9. For the same molecule, the Implants in assay [6] is 13.7; in assay [9], 12. The Pregnant worked out at 100% in assay [8] and 91% in assay [12]. The Corpora lutea in assay [10] and in [11] was 14.1 each time.

Regarding `CC#C[C@]1(O)CC[C@H]2[C@@H]3CCC4=CC(=O)CCC4=C3[C@@H](c3ccc(N(C)C)cc3)C[C@@]21C.CC1=CC(C)(C)Nc2ccc3c(c21)C(c1ccc(Cl)c(C)c1)Oc1ccc(F)cc1-3`, the Implants in [6] was 6.6; in assay [9] it was 2.2. The Pregnant in [8] stood at 50%; in [12], 30%. For the same molecule, the Corpora lutea was determined as 13.8 in assay [10] and 13 in [11]. In addition, the No. pregnant/mated in [13] stood at 3; in [14] it was 5.

Take `CC#C[C@]1(O)CC[C@H]2[C@@H]3CCC4=CC(=O)CCC4=C3[C@@H](c3ccc(N(C)C)cc3)C[C@@]21C.CC(=O)O[C@]1(C(C)=O)CC[C@H]2[C@@H]3C[C@H](C)C4=CC(=O)CC[C@]4(C)[C@H]3CC[C@@]21C`: the Implants in assay [15] stood at 6.7; in [6] it was 2.6; in [9] it was 1.2; in assay [21], 1.4. Moreover, the Corpora lutea was found to be 12.3 in assay [16], 10.7 in [18], 13.6 in assay [10] and 11.7 in assay [11]. Moreover, the Pregnant in assay [17] amounted to 10%; in assay [8] it was 16.7%; in [22] it was 50%; in assay [12] it was 10%. Further, the No. pregnant/mated came to 2 in assay [19], 1 in assay [20], 5 in [23] and 1 in assay [13].
